In ChEMBL document CHEMBL2380256, “Discovery of novel Jak2-Stat pathway inhibitors with extended residence time on target” (Bioorg Med Chem Lett, 2013):
One block for each compound: values may come before it. Activity calls are given as the source filed them. No cut-off for these calls is given here.

Experiments:
[1] = species on record: Homo sapiens; test: Selectivity ratio of IC50 for JAK3 (unknown origin) to IC50 for JAK2 (unknown origin)
Outline: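 Jak2 and Jak3 enzyme IC50s determined at 5 mM ATP; the ratio is the Jak3 IC50 divided by the Jak2 IC50.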

[2] = target: T1, Tyrosine-protein kinase JAK2 (Homo sapiens, UniProt O60674); test: Inhibition of JAK2 (unknown origin) using biotinylated TYK2 peptide as substrate after 60 mins
Target sequence in this assay (O60674 whole entry, the tested form may be a part): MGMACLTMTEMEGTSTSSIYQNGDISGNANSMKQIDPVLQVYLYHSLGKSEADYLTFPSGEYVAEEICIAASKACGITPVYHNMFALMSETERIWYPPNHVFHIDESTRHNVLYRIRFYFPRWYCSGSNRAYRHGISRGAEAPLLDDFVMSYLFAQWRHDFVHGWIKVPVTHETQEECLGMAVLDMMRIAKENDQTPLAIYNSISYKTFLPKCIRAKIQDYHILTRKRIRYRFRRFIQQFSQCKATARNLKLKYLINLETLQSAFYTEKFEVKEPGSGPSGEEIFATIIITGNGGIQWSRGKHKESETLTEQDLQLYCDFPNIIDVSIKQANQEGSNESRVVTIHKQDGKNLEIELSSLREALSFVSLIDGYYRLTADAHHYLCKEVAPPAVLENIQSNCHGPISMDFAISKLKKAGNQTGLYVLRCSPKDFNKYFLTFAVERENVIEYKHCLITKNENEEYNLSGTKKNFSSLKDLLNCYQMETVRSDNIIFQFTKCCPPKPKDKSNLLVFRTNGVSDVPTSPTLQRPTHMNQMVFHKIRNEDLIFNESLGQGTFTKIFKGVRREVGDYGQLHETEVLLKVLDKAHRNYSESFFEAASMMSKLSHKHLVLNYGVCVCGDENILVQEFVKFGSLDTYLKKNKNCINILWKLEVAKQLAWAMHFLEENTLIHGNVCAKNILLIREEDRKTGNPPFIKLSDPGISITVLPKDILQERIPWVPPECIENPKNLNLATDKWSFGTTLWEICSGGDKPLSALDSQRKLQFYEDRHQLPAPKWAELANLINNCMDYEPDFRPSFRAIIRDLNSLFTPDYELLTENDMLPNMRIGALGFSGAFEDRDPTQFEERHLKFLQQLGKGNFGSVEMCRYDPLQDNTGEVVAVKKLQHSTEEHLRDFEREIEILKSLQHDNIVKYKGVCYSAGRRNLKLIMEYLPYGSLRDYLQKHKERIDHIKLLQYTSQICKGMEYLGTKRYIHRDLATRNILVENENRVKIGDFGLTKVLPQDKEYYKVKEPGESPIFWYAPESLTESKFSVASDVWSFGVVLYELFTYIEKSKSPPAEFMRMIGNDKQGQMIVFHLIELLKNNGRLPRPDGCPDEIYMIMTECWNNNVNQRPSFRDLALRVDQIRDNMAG

[3] = Growth inhibition of mouse BA/F3 cells transfected with JAK2 TEL domain after 24 hrs by Alamar Blue assay; assay type: functional; conditions: BaF3, 24 h
[4] = target: T2, Tyrosine-protein kinase JAK3 (Homo sapiens, UniProt P52333); test: Inhibition of JAK3 (unknown origin) using biotinylated poly-EY peptide as substrate after 60 mins by HTRF assay
T2 sequence (P52333 whole entry): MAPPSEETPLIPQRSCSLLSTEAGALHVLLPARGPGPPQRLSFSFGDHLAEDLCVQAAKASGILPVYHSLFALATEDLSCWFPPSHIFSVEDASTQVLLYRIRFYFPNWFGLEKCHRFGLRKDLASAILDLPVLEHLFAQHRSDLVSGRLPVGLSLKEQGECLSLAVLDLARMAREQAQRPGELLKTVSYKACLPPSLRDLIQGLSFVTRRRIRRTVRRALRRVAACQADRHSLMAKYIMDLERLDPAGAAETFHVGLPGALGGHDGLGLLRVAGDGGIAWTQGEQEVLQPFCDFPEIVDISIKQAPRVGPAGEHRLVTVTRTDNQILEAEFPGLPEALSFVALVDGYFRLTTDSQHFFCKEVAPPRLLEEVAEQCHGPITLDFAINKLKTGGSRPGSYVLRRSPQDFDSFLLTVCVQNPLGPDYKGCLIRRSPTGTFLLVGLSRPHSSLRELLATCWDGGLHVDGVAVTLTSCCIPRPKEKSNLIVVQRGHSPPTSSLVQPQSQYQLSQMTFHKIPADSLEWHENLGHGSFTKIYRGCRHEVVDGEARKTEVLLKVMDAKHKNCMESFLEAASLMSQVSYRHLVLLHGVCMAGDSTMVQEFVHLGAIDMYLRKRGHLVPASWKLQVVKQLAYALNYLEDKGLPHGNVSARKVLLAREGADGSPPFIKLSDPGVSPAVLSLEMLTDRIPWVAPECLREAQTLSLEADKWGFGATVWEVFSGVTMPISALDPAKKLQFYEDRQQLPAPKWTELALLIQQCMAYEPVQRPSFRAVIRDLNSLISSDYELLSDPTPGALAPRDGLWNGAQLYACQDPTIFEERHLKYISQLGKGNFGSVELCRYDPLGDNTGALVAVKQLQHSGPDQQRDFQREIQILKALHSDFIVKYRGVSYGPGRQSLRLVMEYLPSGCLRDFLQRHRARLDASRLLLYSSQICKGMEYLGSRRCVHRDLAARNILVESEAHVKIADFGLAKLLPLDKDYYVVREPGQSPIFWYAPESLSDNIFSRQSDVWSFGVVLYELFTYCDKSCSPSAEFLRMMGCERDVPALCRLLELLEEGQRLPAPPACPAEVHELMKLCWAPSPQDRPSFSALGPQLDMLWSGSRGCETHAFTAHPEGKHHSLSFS

[5] = test system: Mus musculus; test: In vivo inhibition of JAK2 TEL domain (unknown origin) transfected in mouse Ba/F3 cells allografted in nude mouse assessed as inhibition of STAT5 phosphorylation at 10 mg/kg, po qd after 6 hrs relative to vehicle-treated control; assay type: functional; conditions: BaF3, 6 h
Outline: (§1)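 Female nude mice implanted intravenously with Ba/F3 TEL-JAK2 cells on day 0 and given a single oral dose on day 10. pStat5 was measured at the stated times post-dose. % inhibition was scaled between vehicle and a control inhibitor as maximum and minimum, with n = 3 per dose and time point, reported as mean ±SD.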

[6] = test system: Hepatocyte; test: Metabolic stability in human hepatocytes measured per 10^6 cells; assay type: ADME, cell-based
[7] = Fraction unbound in nude mouse plasma allografted with mouse Ba/F3 cells expressing JAK2 TEL domain at 5 to 10 mg/kg, po qd after 6 hrs; assay type: ADME, organism-based, BaF3; parameters: dose 5-10 mg/kg, route oral
[8] = target: T1, Tyrosine-protein kinase JAK2; test: Competitive inhibition of JAK2 (unknown origin)
Target sequence in this assay (O60674 whole entry, the tested form may be a part): as the sequence (O60674 whole entry, the tested form may be a part) above

[9] = Growth inhibition of human UKE1 cells harboring JAK2 V617F mutant after 2 days by [3H]-thymidine incorporation assay; assay type: functional
[10] = Total plasma concentration in nude mouse allografted with mouse Ba/F3 cells expressing JAK2 TEL domain at 10 mg/kg, po qd measured at 2 hrs; assay type: ADME, organism-based, BaF3; parameters: dose 10 mg/kg, route oral
Outline: (§2)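 Female nude mice implanted intravenously with Ba/F3 TEL-JAK2 cells on day 0 and dosed orally on day 10. Total plasma drug concentration was measured at the stated times post-dose, averaged over n = 3 per dose and time point.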

[11] = Volume of distribution at steady state in CD1 mouse at 10 mg/kg, po and 3 mg/kg, iv; assay type: ADME, organism-based; conditions: in vivo, read-out: Vdss
Outline: (§3)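 Single-dose PK: female CD-1 mice and male Han Wistar rats, 10 mg/kg po in 0.1% HPMC and 3 mg/kg iv in DMA/PEG/saline 40/40/20.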

[12] = Total plasma concentration in nude mouse allografted with mouse Ba/F3 cells expressing JAK2 TEL domain at 5 mg/kg, po qd measured at 2 hrs; assay type: ADME, organism-based, BaF3; parameters: dose 5 mg/kg, route oral; outline: as §2
[13] = test system: Mus musculus; test: In vivo inhibition of JAK2 TEL domain (unknown origin) transfected in mouse Ba/F3 cells allografted in nude mouse assessed as inhibition of STAT5 phosphorylation at 5 mg/kg, po qd measured at 8 hrs relative to vehicle-treated control; assay type: functional; conditions: BaF3, 8 h; outline: as §1
[14] = Oral bioavailability in CD1 mouse at 10 mg/kg; assay type: ADME, organism-based; conditions: in vivo
Outline: (§4)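 Oral bioavailability in female CD-1 mice and male Han Wistar rats: 10 mg/kg po (0.1% HPMC) versus 3 mg/kg iv (DMA/PEG/saline 40/40/20). %F = (AUCpo × DoseIV)/(AUCIV × Dosepo) × 100.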

[15] = test system: Mus musculus; test: In vivo inhibition of JAK2 TEL domain (unknown origin) transfected in mouse Ba/F3 cells allografted in nude mouse assessed as inhibition of STAT5 phosphorylation at 5 mg/kg, po qd after 6 hrs; assay type: functional, organism-based; parameters: dose 5 mg/kg; conditions: BaF3; outline: as §1
[16] = AUC in CD1 mouse at 10 mg/kg, po and 3 mg/kg, iv; assay type: ADME, organism-based; conditions: plasma; outline: as §3
[17] = Clearance in beagle dog at 5 mg/kg, po and […] mg/kg, iv; assay type: ADME, organism-based, Canis lupus familiaris; conditions: in vivo, 2.5 mg/kg
[18] = Total plasma concentration in nude mouse allografted with mouse Ba/F3 cells expressing JAK2 TEL domain at 10 mg/kg, po qd measured at 6 hrs; assay type: ADME, organism-based, BaF3; parameters: dose 10 mg/kg, route oral; outline: as §2
[19] = target: T2, Tyrosine-protein kinase JAK3; test: Inhibition of JAK3 TEL domain (unknown origin) transfected in mouse Ba/F3 cells; assay type: cell-based, BaF3
[20] = test system: Mus musculus; test: In vivo inhibition of JAK2 TEL domain (unknown origin) transfected in mouse Ba/F3 cells allografted in nude mouse assessed as inhibition of STAT5 phosphorylation at 10 mg/kg, po qd measured at 8 hrs relative to vehicle-treated control; assay type: functional; conditions: BaF3, 8 h; outline: as §1
[21] = Total plasma concentration in nude mouse allografted with mouse Ba/F3 cells expressing JAK2 TEL domain at 10 mg/kg, po qd measured at 8 hrs; assay type: ADME, organism-based, BaF3; parameters: dose 10 mg/kg, route oral; outline: as §2
[22] = target: T1, Tyrosine-protein kinase JAK2; test: Inhibition of JAK2 TEL domain (unknown origin) transfected in mouse Ba/F3 cells; assay type: cell-based; conditions: baf3
Target sequence in this assay (O60674 whole entry, looked up, the tested form may be a part): as the sequence (O60674 whole entry, the tested form may be a part) above

[23] = Growth inhibition of mouse BA/F3 cells transfected with JAK3 TEL domain after 24 hrs by Alamar Blue assay; assay type: functional, cell-based; conditions: BaF3, 24 h, read-out: GI50
[24] = Volume of distribution at steady state in beagle dog at 5 mg/kg, po and 2.5 mg/kg, iv; assay type: ADME, organism-based, Canis lupus familiaris; conditions: in vivo, read-out: Vdss
Outline: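 Male Beagle dogs. Oral 5 mg/kg in 0.1% HPMC; intravenous 2.5 mg/kg in HP-β-CD.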

[25] = Clearance in Han Wistar rat at 10 mg/kg, po and 3 mg/kg, iv; assay type: ADME, organism-based; conditions: in vivo; outline: as §3
[26] = Total plasma concentration in nude mouse allografted with mouse Ba/F3 cells expressing JAK2 TEL domain at 5 mg/kg, po qd measured at 6 hrs; assay type: ADME, organism-based, BaF3; parameters: dose 5 mg/kg, route oral; outline: as §2
[27] = AUC in Han Wistar rat at 10 mg/kg, po and 3 mg/kg, iv; assay type: ADME, organism-based; conditions: plasma; outline: as §3
[28] = Total plasma concentration in nude mouse allografted with mouse Ba/F3 cells expressing JAK2 TEL domain at 5 mg/kg, po qd measured at 8 hrs; assay type: ADME, organism-based, BaF3; parameters: dose 5 mg/kg, route oral; outline: as §2
[29] = Oral bioavailability in Han Wistar rat at 10 mg/kg; assay type: ADME, organism-based; conditions: in vivo; outline: as §4
[30] = Clearance in CD1 mouse at 10 mg/kg, po and 3 mg/kg, iv; assay type: ADME, organism-based; conditions: in vivo; outline: as §3
[31] = test system: SET-2; test: Growth inhibition of human SET2 harboring JAK2 V617F mutant after 24 hrs by Alamar Blue assay; assay type: functional; conditions: SET-2, 24 h
[32] = Volume of distribution at steady state in Han Wistar rat at 10 mg/kg, po and 3 mg/kg, iv; assay type: ADME, organism-based; conditions: in vivo, read-out: Vdss

Ratio IC50 [1]: > 10
Compound: Cc1cc(Nc2cc(N3CCOCC3)nc(N[C@@H](C)c3ncc(F)cn3)n2)n[nH]1

IC50 [2]: 5 nM
IC50 [4]: 95 nM
Compound: Cc1cc(Nc2nc(N[C@@H](C)c3ncc(F)cn3)cc(N3CCOCC3)n2)n[nH]1
GI50 [3]: 58 nM

Stability [6]: 5.2 µL/min/1e6 cells
fraction unbound at 6 h [7]: 0.06
Ki [8]: 1.41 nM
concentration at 2 h [10]: 376 ng/mL
Vd [11]: 2.9 L/kg
concentration at 2 h [12]: 228 ng/mL
bioavailability [14]: 64%
IC50 [2]: 3 nM
AUC [16]: 13.3 µM·h
clearance [17]: 14 mL/min/kg
concentration at 6 h [18]: 248 ng/mL
IC50 [19]: 370 nM
concentration at 8 h [21]: 123 ng/mL
IC50 [22]: 7 nM
Vd [24]: 2.5 L/kg
clearance [25]: 12 mL/min/kg
concentration at 6 h [26]: 98 ng/mL
AUC [27]: 17.7 µM·h
concentration at 8 h [28]: 55 ng/mL
bioavailability [29]: 51%
clearance [30]: 18 mL/min/kg
Vd [32]: 3.1 L/kg
IC50 [4]: 8 nM
Compound: Cc1cc(Nc2nc(N[C@@H](C)c3ncc(F)cc3F)c(F)c(N3CCOCC3)n2)n[nH]1
inhibition in vivo at 10 mg/kg [5]: > 80%
GI50 [9]: 22 nM
inhibition in vivo at 5 mg/kg [13]: 50%
inhibition [15]: Active
GI50 [3]: 8 nM
inhibition in vivo at 10 mg/kg [20]: 70%
GI50 [23]: 300 nM
GI50 [31]: 14 nM

IC50 [2]: 3 nM
IC50 [4]: 229 nM
Compound: Cc1cc(Nc2nc(N[C@@H](C)c3ncc(F)cn3)c(F)c(N3CCOCC3)n2)[nH]n1
